“And” between values parts separate entries of the source, which are not always exact repeats. Equal entries are not always repeated.
Columns and labels:
Assay type in all cases: functional
T47D = assay: Antitumor activity against human T47D cells; settings: for TGI: read-out: pTGI (converted)
Outline: (§1)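 NCI 60-cell-line screen. Parameters were GI50 (50% net growth inhibition), TGI and LC50, each reported as –log molar concentration. Where an effect was not reached within the tested range, the highest tested concentration was used in the calculation.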

HCT-15 = assay: Antitumor activity against human HCT15 cells; settings: for CC50: read-out: Log LC50 (the source's name) (converted); for TGI: read-out: pTGI (converted)
Outline: (§2)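 Run by the NCI in its in vitro disease-oriented screen of about 60 human tumour cell lines. For each line it reports pGI50 (50% net growth inhibition), pTGI (total growth inhibition) and pLC50 (50% net cell death), each as –log molar concentration. Where an effect was not reached within the tested range, the highest tested concentration was used.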

HCC 2998 = assay: Antitumor activity against human HCC2998 cells; settings: for TGI: read-out: pTGI (converted); outline: as §2
EKVX = assay: Antitumor activity against human EKVX cells; settings: for TGI: read-out: pTGI (converted); outline: as §2
MDA-MB-435 = assay: Antitumor activity against human MDA-MB-435 cells; settings: for TGI: read-out: pTGI (converted); outline: as §2
SR = assay: Antitumor activity against human SR cells; settings: for TGI: read-out: pTGI (converted); outline: as §1
HOP-92 = assay: Antitumor activity against human HOP92 cells; settings: for TGI: read-out: pTGI (converted); outline: as §2
COLO 205 = assay: Antitumor activity against human COLO205 cells; settings: for TGI: read-out: pTGI (converted); outline: as §2
NCI/ADR-RES = assay: Antitumor activity against human NCI/ADR-RES cells; settings: for TGI: read-out: pTGI (converted); outline: as §2
LOX IMVI = assay: Antitumor activity against human LOXIMVI cells; settings: for TGI: read-out: pTGI (converted); outline: as §2
SK-MEL-5 = assay: Antitumor activity against human SKMEL5 cells; settings: for TGI: read-out: pTGI (converted); outline: as §2
KM12 = assay: Antitumor activity against human KM12 cells; settings: for TGI: read-out: pTGI (converted); outline: as §2
NCI-H23 = assay: Antitumor activity against human NCI-H23 cells; settings: for TGI: read-out: pTGI (converted); outline: as §2
MCF7 = assay: Cell viability against human MCF7 cells at 10 uM
CCRF-CEM [1] = assay: Growth inhibition of human CEM cells after 72 hrs by MTT assay
Outline: (§3)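 Growth inhibition by MTT after 72 h incubation. Resistant sublines: LoVoDoxo and MCF-7 MDR were kept in 0.1 µg/mL doxorubicin; CEMVbl-100 was selected against vinblastine. GI50 given as mean ± SEM of three independent experiments. Resistance index is resistant-line GI50 over parental GI50.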

HCT-116 = assay: Antitumor activity against human HCT116 cells; settings: for TGI: read-out: pTGI (converted); outline: as §2
U-251 = assay: Antitumor activity against human U251 cells; settings: for CC50: read-out: Log LC50 (the source's name) (converted); for TGI: read-out: pTGI (converted); outline: as §1
BT-549 = assay: Antitumor activity against human BT549 cells; settings: for TGI: read-out: pTGI (converted); outline: as §2
Malme-3M = assay: Antitumor activity against human MALME3M cells; settings: for CC50: read-out: Log LC50 (the source's name) (converted); for TGI: read-out: pTGI (converted); outline: as §2
MOLT-4 = assay: Antitumor activity against human MOLT4 cells; settings: for TGI: read-out: pTGI (converted); outline: as §2
DU-145 = assay: Antitumor activity against human DU145 cells; settings: for CC50: read-out: Log LC50 (the source's name) (converted); outline: as §2
CCRF-CEM [2] = assay: Growth inhibition of human vinblastine-resistant CEM cells after 72 hrs by MTT assay; outline: as §3
PC-3 = assay: Antitumor activity against human PC3 cells; settings: for TGI: read-out: pTGI (converted); outline: as §2
M14 = assay: Antitumor activity against human M14 cells; settings: for CC50: read-out: Log LC50 (the source's name) (converted); for TGI: read-out: pTGI (converted); outline: as §2
NCI-H460 = assay: Cell viability against human NCI-H460 cells at 10 uM

O=c1[nH]c2cc(Cl)c(Cl)cc2n2cc3ccccc3c12
GI50 (T47D): 30.9 µM
LC50 (T47D): > 100 µM
TGI (T47D): 75.9 µM
GI50 (HCT-15): 16.6 µM
CC50 (HCT-15): 55 µM
TGI (HCT-15): 30.2 µM
GI50 (HCC 2998): 0.813 µM
LC50 (HCC 2998): 43.7 µM
TGI (HCC 2998): 18.6 µM
GI50 (EKVX): 21.9 µM
LC50 (50% net cell kill) (EKVX): 87.1 µM
TGI (EKVX): 43.7 µM
GI50 (MDA-MB-435): 17 µM
LC50 (50% net cell death) (MDA-MB-435): 55 µM
TGI (MDA-MB-435): 30.2 µM
GI50 (SR): 17.4 µM
LC50 (SR): 87.1 µM
TGI (SR): 38.9 µM
GI50 (HOP-92): 18.2 µM
LC50 (HOP-92): 66.1 µM
TGI (HOP-92): 34.7 µM
GI50 (COLO 205): 29.5 µM
LC50 (COLO 205): > 100 µM
TGI (COLO 205): 39.8 µM
GI50 (NCI/ADR-RES): 17.8 µM
LC50 (NCI/ADR-RES): 56.2 µM
TGI (NCI/ADR-RES): 31.6 µM
GI50 (LOX IMVI): 17.4 µM
LC50 (50% net cell kill) (LOX IMVI): 56.2 µM
TGI (LOX IMVI): 30.9 µM
GI50 (SK-MEL-5): 20 µM
LC50 (SK-MEL-5): 87.1 µM
TGI (SK-MEL-5): 41.7 µM
GI50 (KM12): 17.4 µM
LC50 (50% net cell death) (KM12): 56.2 µM
TGI (KM12): 30.9 µM
GI50 (NCI-H23): 17.4 µM
LC50 (50% net cell kill) (NCI-H23): 56.2 µM
TGI (NCI-H23): 30.9 µM
Activity (MCF7): 10%
GI50 (CCRF-CEM [1]): 2.2 µM
GI50 (HCT-116): 20.9 µM
LC50 (HCT-116): 58.9 µM
TGI (HCT-116): 35.5 µM
GI50 (U-251): 16.2 µM
CC50 (U-251): 55 µM
TGI (U-251): 30.2 µM
GI50 (BT-549): 26.3 µM
LC50 (50% net cell kill) (BT-549): > 100 µM
TGI (BT-549): 57.5 µM
GI50 (Malme-3M): 17 µM
CC50 (Malme-3M): 63.1 µM
TGI (Malme-3M): 32.4 µM
GI50 (MOLT-4): 18.6 µM
LC50 (MOLT-4): 72.4 µM
TGI (MOLT-4): 37.2 µM
GI50 (DU-145): 31.6 µM
GI50 (DU-145; Homo sapiens, DU-145): 17.8 µM
CC50 (DU-145; Homo sapiens, DU-145): 56.2 µM
GI50 (CCRF-CEM [2]): 1.9 µM
GI50 (PC-3): 17.4 µM
LC50 (50% net cell death) (PC-3): 56.2 µM
TGI (PC-3): 30.9 µM
GI50 (M14): 22.9 µM
CC50 (M14): 69.2 µM
TGI (M14): 39.8 µM
Activity (NCI-H460): 0%

Cc1cccc2c1[nH]c(=O)c1c3ccccc3cn21
GI50 (T47D): 11.5 µM
LC50 (T47D): > 100 µM
TGI (T47D): 49 µM
GI50 (HCT-15): 5.25 µM
CC50 (HCT-15): > 100 µM
TGI (HCT-15): 31.6 µM
GI50 (HCC 2998): 4.57 µM
LC50 (HCC 2998): 40.7 µM
TGI (HCC 2998): 16.2 µM
GI50 (EKVX): 5.62 µM
LC50 (50% net cell kill) (EKVX): > 100 µM
TGI (EKVX): 44.7 µM
GI50 (MDA-MB-435): 3.16 µM
LC50 (50% net cell death) (MDA-MB-435): 95.5 µM
TGI (MDA-MB-435): 11.5 µM
GI50 (SR): 1.55 µM
LC50 (SR): 12.6 µM
TGI (SR): 4.17 µM
GI50 (HOP-92): 3.98 µM
LC50 (HOP-92): > 100 µM
TGI (HOP-92): 32.4 µM
GI50 (COLO 205): 7.41 µM
LC50 (COLO 205): > 100 µM
TGI (COLO 205): 34.7 µM
GI50 (NCI/ADR-RES): 12 µM
LC50 (NCI/ADR-RES): > 100 µM
TGI (NCI/ADR-RES): 34.7 µM
GI50 (LOX IMVI): 6.17 µM
LC50 (50% net cell kill) (LOX IMVI): 42.7 µM
TGI (LOX IMVI): 18.2 µM
GI50 (SK-MEL-5): 11.7 µM
LC50 (SK-MEL-5): 49 µM
TGI (SK-MEL-5): 24 µM
GI50 (KM12): 3.39 µM
LC50 (50% net cell death) (KM12): > 100 µM
TGI (KM12): 22.9 µM
GI50 (NCI-H23): 17.4 µM
LC50 (50% net cell kill) (NCI-H23): 87.1 µM
TGI (NCI-H23): 38.9 µM
Activity (MCF7): 27%
GI50 (CCRF-CEM [1]): 2.9 µM
GI50 (HCT-116): 2.69 µM
LC50 (HCT-116): 33.9 µM
TGI (HCT-116): 11.7 µM
GI50 (U-251): 6.61 µM
CC50 (U-251): 45.7 µM
TGI (U-251): 19.5 µM
GI50 (BT-549): 12 µM
LC50 (50% net cell kill) (BT-549): > 100 µM
TGI (BT-549): 58.9 µM
GI50 (Malme-3M): 8.32 µM
CC50 (Malme-3M): 67.6 µM
TGI (Malme-3M): 24.5 µM
GI50 (MOLT-4): 1.82 µM
LC50 (MOLT-4): 20.9 µM
TGI (MOLT-4): 5.62 µM
GI50 (DU-145): 5.25 µM and 17.4 µM
CC50 (DU-145; Homo sapiens, DU-145): 41.7 µM
GI50 (CCRF-CEM [2]): 3 µM
GI50 (PC-3): 3.89 µM
LC50 (50% net cell death) (PC-3): > 100 µM
TGI (PC-3): 44.7 µM
GI50 (M14): 12.6 µM
CC50 (M14): 77.6 µM
TGI (M14): 30.9 µM
Activity (NCI-H460): 2%

O=c1[nH]c2ccccc2n2cc3ccccc3c12
GI50 (T47D): 7.41 µM
LC50 (T47D): > 100 µM
TGI (T47D): > 100 µM
GI50 (HCT-15): 3.31 µM
CC50 (HCT-15): 93.3 µM
TGI (HCT-15): 18.6 µM
GI50 (HCC 2998): 5.89 µM
LC50 (HCC 2998): 57.5 µM
TGI (HCC 2998): 20.9 µM
GI50 (EKVX): 4.79 µM
LC50 (50% net cell kill) (EKVX): > 100 µM
TGI (EKVX): 69.2 µM
GI50 (MDA-MB-435): 16.2 µM
LC50 (50% net cell death) (MDA-MB-435): 58.9 µM
TGI (MDA-MB-435): 30.9 µM
GI50 (SR): 2.88 µM
LC50 (SR): > 100 µM
TGI (SR): 7.76 µM
GI50 (HOP-92): 3.98 µM
LC50 (HOP-92): 51.3 µM
TGI (HOP-92): 18.6 µM
GI50 (COLO 205): 4.57 µM
LC50 (COLO 205): > 100 µM
TGI (COLO 205): > 100 µM
GI50 (NCI/ADR-RES): 6.46 µM
LC50 (NCI/ADR-RES): > 100 µM
TGI (NCI/ADR-RES): 32.4 µM
GI50 (LOX IMVI): 3.02 µM
LC50 (50% net cell kill) (LOX IMVI): 85.1 µM
TGI (LOX IMVI): 12 µM
GI50 (SK-MEL-5): 1.91 µM
LC50 (SK-MEL-5): 60.3 µM
TGI (SK-MEL-5): 14.8 µM
GI50 (KM12): 19.1 µM
LC50 (50% net cell death) (KM12): 83.2 µM
TGI (KM12): 39.8 µM
GI50 (NCI-H23): 11.2 µM
LC50 (50% net cell kill) (NCI-H23): > 100 µM
TGI (NCI-H23): 36.3 µM
Activity (MCF7): 6%
GI50 (CCRF-CEM [1]): 4.7 µM
GI50 (HCT-116): 2.14 µM
LC50 (HCT-116): 49 µM
TGI (HCT-116): 12.3 µM
GI50 (U-251): 3.24 µM
CC50 (U-251): 70.8 µM
TGI (U-251): 13.5 µM
GI50 (BT-549): 19.1 µM
LC50 (50% net cell kill) (BT-549): > 100 µM
TGI (BT-549): 64.6 µM
GI50 (Malme-3M): 25.1 µM
CC50 (Malme-3M): 85.1 µM
TGI (Malme-3M): 46.8 µM
GI50 (MOLT-4): 3.63 µM
LC50 (MOLT-4): > 100 µM
TGI (MOLT-4): 8.71 µM
GI50 (DU-145): 7.59 µM and 38 µM
CC50 (DU-145; Homo sapiens, DU-145): > 100 µM
GI50 (CCRF-CEM [2]): 3.8 µM
GI50 (PC-3): 5.75 µM
LC50 (50% net cell death) (PC-3): > 100 µM
TGI (PC-3): 28.8 µM
GI50 (M14): 6.46 µM
CC50 (M14): 64.6 µM
TGI (M14): 22.9 µM
Activity (NCI-H460): 0%

From ChEMBL document CHEMBL1144782, “Isoindolo[2,1-a]quinoxaline derivatives, novel potent antitumor agents with dual inhibition of tubulin polymerization and topoisomerase I” (2008)
